Folding enthalpy and Tm data for 54 sequences are collected here from the array DNA melting data of Ke et al. (doi:10.1101/2024.01.08.574731).

Series [1] is described as follows: folding enthalpy; higher = less favourable; fluorescence melt of hairpins on a sequencing array, two-state fit. The settings on record: sodium 0.088 M. In a few lines: (§1)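 Melting temperature and folding enthalpy were derived from bootstrapped two-state fits. The fitted temperatures were raised by 9.35 °C to agree with UV melts, and four replicates were combined by inverse variance. The underlying data were Cy3 fluorescence images of library hairpins, with annealed Cy3 and quencher oligos, on a sequenced MiSeq flow cell in 50 mM Na-HEPES pH 8.0, 25 mM NaCl, taken in 2.5 °C steps up to 60 °C, normalised to pre-quench Cy3 and to control constructs.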

Series [2] in a line: melting temperature; fluorescence melt of hairpins on a sequencing array, two-state fit, raised by 9.35 °C to match UV melts. The settings on record: sodium 0.088 M. In a few lines:
as §1

With GCATGCGGAAACGCGTGC (((.(((....))).))), the folding enthalpy in series [1] was -45.2 kcal/mol. Besides, the Tm in series [2] was determined as 67.6 °C.
On to GCATGGCGAAAGCAAAGC ((.(.((....)).).)), for which, in series [1], the folding enthalpy is -10.9 kcal/mol. In series [2], the Tm was 31.8 °C.
Taken in the same sequence, the figures for GCATGGCGAAAGCAACGC ((.(.((....)).).)) were -10.8 kcal/mol and 30.7 °C.
Taken in the same sequence, the figures for GCATGGCGAAAGCACTGC (((..((....))..))) were -20.6 kcal/mol and 46.3 °C.
Taken in the same sequence, the figures for GCATGGCGAAAGCGCTGC (((..((....))..))) were -18.6 kcal/mol and 51.6 °C.
With GCATGGCGAAAGCTATGC ((((.((....)).)))), the folding enthalpy in series [1] was -37.9 kcal/mol. The Tm in series [2] amounted to 66.6 °C.
Taken in the same sequence, the figures for GCATGGGGAAACTCATGC (((((.(....).))))) were -40.3 kcal/mol and 51.9 °C.
Taken in the same sequence, the figures for GCATGTCCGAAAGGATGC (((..(((....)))))) were -16.4 kcal/mol and 40.2 °C.
Taken in the same sequence, the figures for GCATGTCGAAAGACTTGC (((.(((....))).))) were -43.8 kcal/mol and 54.6 °C.
On to GCATGTGAAAACATGC ((((((....)))))), for which the folding enthalpy in series [1] was -38.3 kcal/mol. Besides, the Tm in series [2] came out at 64 °C.
With GCATGTGGAAACATATGC ((((.((....)).)))), the folding enthalpy in series [1] was -30.9 kcal/mol. In addition, the Tm in series [2] was 49.5 °C.
Taken in the same sequence, the figures for GCATTAGGAAACCAATGC (((((.(....).))))) were -29.6 kcal/mol and 39.6 °C.
Taken in the same sequence, the figures for GCATTAGGAAACTGATGC ((((.((....)).)))) were -36.7 kcal/mol and 45.4 °C.
Taken in the same sequence, the figures for GCATTCGAAAGAATGTGC ((((((....)))..))) were -36.8 kcal/mol and 50.6 °C.
For GCATTGCGAAAGCACAGC ((..(((....)))..)), in series [1], the folding enthalpy was -15.2 kcal/mol. Further, the Tm in series [2] amounted to 35.4 °C.
Taken in the same sequence, the figures for GCATTGCGAAAGCACGGC ((..(((....)))..)) were -16.6 kcal/mol and 40 °C.
Taken in the same sequence, the figures for GCATTGCGAAAGCACTGC (((.(((....))).))) were -45.1 kcal/mol and 52.2 °C.
Regarding GCATTGCGAAAGCCAGGC ((.(.((....)).).)), in series [1], the folding enthalpy is -17.6 kcal/mol. For the same sequence, the Tm in series [2] was determined as 38.5 °C.
Taken in the same sequence, the figures for GCATTGCGAAAGCCCTGC (((..((....))..))) were -14.6 kcal/mol and 34.5 °C.
Taken in the same sequence, the figures for GCATTGCGAAAGCCGTGC (((..((....))..))) were -22 kcal/mol and 41.2 °C.
Taken in the same sequence, the figures for GCATTGCGAAAGCGATGC ((((.((....)).)))) were -38 kcal/mol and 67.5 °C.
Consider GCATTGGGAAACCAATGC (((((((....))))))), for which the folding enthalpy in series [1] is -44.9 kcal/mol. The Tm in series [2] is 65.8 °C.
In the case of GCATTGGGAAACTGATGC ((((..(....)..)))), the folding enthalpy in series [1] was -30 kcal/mol. In addition, the Tm in series [2] was determined as 38.8 °C.
Taken in the same sequence, the figures for GCATTTCGAAAGAATGC (((.(((....)))))) were -30.5 kcal/mol and 45.5 °C.
In the case of GCATTTGCGAAAGCATGC (((..(((....)))))), in series [1], the folding enthalpy was -17.9 kcal/mol. The Tm in series [2] came to 44.9 °C.
Taken in the same sequence, the figures for GCCAAAGCGAAAGCTGGC (((..(((....)))))) were -26.1 kcal/mol and 59.7 °C.
Regarding GCCAAAGGAAACTTCGGC (((.(((....))).))), in series [1], the folding enthalpy was -24 kcal/mol. In series [2], the Tm came to 39.6 °C.
Taken in the same sequence, the figures for GCCAACCGAAAGGTAGGC (((.(((....))).))) were -39.1 kcal/mol and 60.4 °C.
In the case of GCCAACGAAAGTTCAGGC ((((((....)))..))), the folding enthalpy in series [1] was -28.2 kcal/mol. Besides, the Tm in series [2] worked out at 40.7 °C.
Taken in the same sequence, the figures for GCCAACGAAAGTTCGGC ((((((....))).))) were -26.3 kcal/mol and 51.2 °C.
Taken in the same sequence, the figures for GCCAACGAAAGTTTGGGC ((((((....)))..))) were -26.9 kcal/mol and 46 °C.
Taken in the same sequence, the figures for GCCAAGCGAAAGCATGGC ((((.((....)).)))) were -34.9 kcal/mol and 67 °C.
As for GCCAAGCGAAAGCCAGGC (((..((....))..))), the folding enthalpy in series [1] was -22.2 kcal/mol. Moreover, the Tm in series [2] was 54.5 °C.
Taken in the same sequence, the figures for GCCAAGCGAAAGCTAGGC (((.(((....))).))) were -40.1 kcal/mol and 60.4 °C.
Taken in the same sequence, the figures for GCCAAGGAAACTTGGC ((((((....)))))) were -38.2 kcal/mol and 62.9 °C.
Taken in the same sequence, the figures for GCCAATCGAAAGATAGGC (((.(((....))).))) were -35.6 kcal/mol and 52.1 °C.
Consider GCCACAGGAAACCGTGGC (((((.(....).))))), for which the folding enthalpy in series [1] is -43 kcal/mol. Moreover, the Tm in series [2] came to 55.4 °C.
Taken in the same sequence, the figures for GCCACAGGAAACTATGGC ((((.((....)).)))) were -31.8 kcal/mol and 39.3 °C.
Taken in the same sequence, the figures for GCCACAGGAAACTGCGGC (((.(((....))).))) were -56.4 kcal/mol and 52 °C.
Taken in the same sequence, the figures for GCCACCACGAAAGTGGGC (((..(((....)))))) were -9.17 kcal/mol and 46 °C.
In the case of GCCACCCCGAAAGGGGGC (((..(((....)))))), the folding enthalpy in series [1] was -11.4 kcal/mol. Further, the Tm in series [2] is 55.8 °C.
Taken in the same sequence, the figures for GCCACCGAAAGGTAGGGC ((((((....)))..))) were -27.6 kcal/mol and 52.7 °C.
Taken in the same sequence, the figures for GCCACCGAAAGGTCTGGC ((((((....)))..))) were -19.4 kcal/mol and 47.4 °C.
Taken in the same sequence, the figures for GCCACCGAAAGGTGAGGC ((((((....)))..))) were -14.1 kcal/mol and 54.9 °C.
Consider GCCACCGGAAACGGCGAC (.(.(((....))).).), for which the folding enthalpy in series [1] was -14.2 kcal/mol. Besides, the Tm in series [2] amounted to 34.7 °C.
Taken in the same sequence, the figures for GCCACCGGAAACGGTGAC (.(((((....))))).) were -14 kcal/mol and 48.8 °C.
With GCCACGCGAAAGCACGGC (((..((....))..))), the folding enthalpy in series [1] is -35.9 kcal/mol. In addition, the Tm in series [2] turned out to be 61.9 °C.
Take GCCACGCGAAAGCCTGGC ((((.((....)).)))): in series [1], the folding enthalpy is -30.4 kcal/mol. The Tm in series [2] came out at 59.6 °C.
In the case of GCCACGCGAAAGCGTCGC ((.((((....)))).)), the folding enthalpy in series [1] is -16.1 kcal/mol. The Tm in series [2] came to 60.2 °C.
In the case of GCCACGCGAAAGCTAGGC (((..((....))..))), the folding enthalpy in series [1] is -21.9 kcal/mol. In addition, the Tm in series [2] came out at 52.1 °C.
Taken in the same sequence, the figures for GCCACGGGAAACCGTAGC ((.((((....)))).)) were -23.2 kcal/mol and 46.6 °C.
Taken in the same sequence, the figures for GCCACTGGAAACAACGGC (((..((....))..))) were -17.3 kcal/mol and 27.6 °C.
Taken in the same sequence, the figures for GCCACTGGAAACAATGGC ((((.((....)).)))) were -26.7 kcal/mol and 42.2 °C.
With GCCACTGGAAACAGTAGC ((.((((....)))).)), in series [1], the folding enthalpy is -27.7 kcal/mol. Also, in series [2], the Tm worked out at 40.5 °C.
